Here are results for seven molecules from ChEMBL document CHEMBL4680083, “Identification of Tricyclic Agonists of Sphingosine-1-phosphate Receptor 1 (S1P) Employing Ligand-Based Drug Design” (J Med Chem, 2016).

The test system of data set [1] is Rattus norvegicus. Kind of data set: Antiarthritic activity in Lewis rat model of Complete Freund's adjuvant-induced arthritis assessed as reduction in paw swelling at 0.1 mg/kg, po qd administered for 21 days after CFA injection and measured weekly three times upto day 21 by water displacement plethysmometry. It is filed as functional. The conditions noted are these: time 21.0 day. In outline:
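Male Lewis rats, 200−225 g, n = 8 per group. Immunized at the tail base with 100 μL of 10 mg/mL ground Mycobacterium butyricum in incomplete Freund's adjuvant. Oral dosing once daily in PEG300 vehicle from the day of immunization for 21 days, at 0.03, 0.1 or 1.0 mg/kg. Dexamethasone 0.1 mg/kg PO QD as positive control. Paw volume by water displacement plethysmometry, day 7 to day 21.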

Data set [2] concerns Rattus norvegicus. Nature of the data set: Reduction in circulating lymphocytes count in Lewis rat blood at 1 mg/kg, po measured at 24 hrs by hematology analyzer based analysis. It is filed as functional. On the set-up: scale not given: the % may be the effect or the level left. An outline of the steps: (§1)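 Lewis rats were given an oral dose as a solution or suspension in PEG300, with controls receiving vehicle only. Blood was taken by retro-orbital bleeding under isoflurane at 4 and 24 h. Lymphocytes were counted on a hematology analyzer. Reduction is relative to the vehicle group, averaged over the animals in each group (n = 3−4).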

A short description of data set [3]: Plasma concentration in Lewis rat at 1 mg/kg, po measured at 24 hrs. As to conditions: Lewis, plasma. The class given is ADME, organism-based. In outline: (§2)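 Lewis rats received a single oral 1.0 mg/kg dose as solution or suspension in PEG300. Blood was drawn retro-orbitally under isoflurane at 4 h and 24 h, within the blood lymphocyte reduction study. n = 3−4 per group, group mean reported.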

The target of data set [4] is Sphingosine 1-phosphate receptor 3 (Homo sapiens, UniProt Q99500). Kind of data set: Agonist activity at human S1P3 expressed in CHO cell membranes assessed as stimulation of [35S]-GTPgamma-S binding measured after 45 mins by liquid scintillation counting method. Set-up: species or system Cell membrane.
Sequence of Sphingosine 1-phosphate receptor 3 (Q99500 whole entry): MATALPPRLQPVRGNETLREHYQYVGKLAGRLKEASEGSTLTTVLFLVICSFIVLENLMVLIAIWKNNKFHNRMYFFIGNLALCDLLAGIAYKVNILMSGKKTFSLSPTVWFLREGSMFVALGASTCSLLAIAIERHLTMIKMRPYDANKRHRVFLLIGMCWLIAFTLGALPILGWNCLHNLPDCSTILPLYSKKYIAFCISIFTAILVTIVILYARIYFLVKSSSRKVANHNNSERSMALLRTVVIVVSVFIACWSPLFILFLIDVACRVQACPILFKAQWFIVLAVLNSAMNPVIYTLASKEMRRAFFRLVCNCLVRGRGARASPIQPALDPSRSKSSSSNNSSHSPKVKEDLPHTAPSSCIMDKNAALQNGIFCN
The test system of data set [5] is Rattus norvegicus. Kind of data set: Reduction in circulating lymphocytes count in Lewis rat blood at 1 mg/kg, po measured at 4 hrs by hematology analyzer based analysis. It is filed as functional. Set-up: scale not given: the % may be the effect or the level left. An outline of the steps:
as §1

Data set [6] addresses Sphingosine 1-phosphate receptor 1 (Homo sapiens, UniProt P21453). Kind of data set: Agonist activity at human S1P1 expressed in CHO cell membranes assessed as stimulation of [35S]-GTPgamma-S binding measured after 45 mins by liquid scintillation counting method. On the set-up: species or system Cell membrane. In outline: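 S1P1/CHO cell membranes at 3 μg protein/well with 3-fold compound dilutions. [35S]GTPγS 0.2 nM final, 45 min at room temperature. Filter-plate capture, water washes, scintillation counting. EC50 taken at 50% of each compound's own Ymax.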

The nature of data set [7]: Selectivity index, ratio of EC50 for agonist activity at human S1P3 expressed in CHO cell membranes to EC50 for agonist activity at human S1P1 expressed in CHO cell membranes. It is filed as cell-based.
Data set [8] can be described thus: Plasma concentration in Lewis rat at 1 mg/kg, po measured at 4 hr. The class given is ADME, organism-based. The conditions noted are these: Lewis, plasma. In outline:
as §2

Data set [9] can be described thus: Ratio of plasma concentration in Lewis rat at 1 mg/kg, po measured at 4 hrs to plasma concentration in Lewis rat at 1 mg/kg, po measured at 24 hrs. It is filed as ADME, organism-based. As to conditions: in vivo.

Calls of active or inactive are those of the source. No cut-off for these calls is given here.

Sequence of Sphingosine 1-phosphate receptor 1 (P21453 whole entry): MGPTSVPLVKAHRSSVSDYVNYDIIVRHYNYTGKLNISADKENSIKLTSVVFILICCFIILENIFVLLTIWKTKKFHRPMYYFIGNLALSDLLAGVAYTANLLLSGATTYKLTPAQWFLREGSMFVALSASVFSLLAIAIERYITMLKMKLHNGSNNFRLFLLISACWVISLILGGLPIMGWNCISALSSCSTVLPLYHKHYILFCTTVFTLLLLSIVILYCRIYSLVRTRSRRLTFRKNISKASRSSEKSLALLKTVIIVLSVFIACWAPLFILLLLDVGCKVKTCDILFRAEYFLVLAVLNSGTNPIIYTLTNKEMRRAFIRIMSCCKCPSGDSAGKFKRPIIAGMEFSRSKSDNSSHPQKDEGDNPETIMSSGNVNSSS

`C[C@@H]1C[C@H]2[C@@H]3CCC4=CC(=O)C=C[C@]4(C)[C@@]3(F)[C@@H](O)C[C@]2(C)[C@@]1(O)C(=O)CO`: in data set [1], the result was Active.
Usually EC50 stands for the concentration that produces a half-maximal response. With `CC(C)Cc1onc(-c2onc3c2CCc2cc(CN4CC(C(=O)O)C4)ccc2-3)c1C(F)(F)F`, the values for the Activity in [2] and in data set [5] were 80% and 86%, respectively. In data set [3], this molecule returned a concentration at 24 h of 61 nM. Besides, the concentration giving a half-maximal response (EC50) is greater than 3100 nM in [4] and 1.5 nM in data set [6]. In [7], the Ratio EC50 is greater than 2100. Further, the concentration at 4 h in [8] amounted to 520 nM. Moreover, the Ratio in data set [9] came to 9.
For `O=C(O)C1CN(Cc2ccc3c(c2)CCc2c(-c4onc(-c5ccccc5)c4C(F)(F)F)noc2-3)C1`, the Activity in [2] is reported as 79%; in data set [5], 66%. The molecule also came in with a concentration at 24 h in [3] of 8 nM. The concentration giving a half-maximal response (EC50) in [4] is 4400 nM; in data set [6] it was 1.3 nM. In [7], the Ratio EC50 was 3400. The same molecule displayed a concentration at 4 h in data set [8] of 34 nM. In addition, in [9], the Ratio is 4.
In the case of `O=C(O)C1CN(Cc2ccc3c(c2)OCc2c-3noc2-c2onc(-c3ccccc3)c2C(F)(F)F)C1`, the Activity worked out at 89% in [2] and 82% in data set [5]. In addition, the concentration at 24 h in data set [3] amounted to 56 nM. Further, the EC50 is greater than 31000 nM in data set [4] and 0.25 nM in [6]. Also, the Ratio EC50 in [7] was greater than 120000. In [8], this molecule registered a concentration at 4 h of 330 nM. For the same molecule, the Ratio in data set [9] is given as 6.
For `O=C(O)C1CN(Cc2ccc3c(c2)CCc2nc(-c4onc(-c5ccccc5)c4C(F)(F)F)sc2-3)C1`, the Activity in data set [2] amounted to 85%; in [5], 80%. In [3], this molecule registered a concentration at 24 h of 84 nM. Also, the values for the EC50 in [4] and in [6] were 12000 nM and 2.4 nM, respectively. In [7], the Ratio EC50 is 5000. Moreover, in data set [8], the concentration at 4 h is 230 nM. In addition, the Ratio in data set [9] turned out to be 3.
On to `O=C(O)C1CN(Cc2ccc3c(n2)CCc2c(-c4noc(-c5ccccc5)c4C(F)(F)F)noc2-3)C1`, for which the figures for the Activity in data set [2] and in [5] were 32% and 76%, respectively. In [3], this molecule displayed a concentration at 24 h of 47 nM. The values for the 50% effective concentration (EC50) in data set [4] and in [6] were greater than 63000 nM and 17 nM, respectively. In addition, the Ratio EC50 in data set [7] is greater than 3700. Also, the concentration at 4 h in data set [8] was found to be 460 nM. In addition, in [9], the Ratio came to 10.
Turning to `O=C(O)C1CN(Cc2ccc3c(c2)CCc2nc(-c4onc(-c5ccccc5)c4C(F)(F)F)oc2-3)C1`, the Activity in [2] is reported as 2%; in data set [5] it was 62%. This molecule yielded a concentration at 24 h in data set [3] of 11 nM. In addition, the 50% effective concentration (EC50) stood at 920 nM in data set [4] and 5.5 nM in data set [6]. Further, the Ratio EC50 in data set [7] was found to be 170. Further, the concentration at 4 h in data set [8] is 110 nM. The Ratio in data set [9] stood at 10.
